Reference: ChEMBL document CHEMBL1122725, “Luteinizing hormone-releasing hormone antagonists containing very hydrophobic amino acids” (1984)
Non-standard residues stand in square brackets, D forms with d. Residues, ends and D or L forms follow the SMILES beside them. dPhe(4-Cl) = N[C@H](Cc1ccc(Cl)cc1)C(=O)O; dPhe(4-F) = N[C@H](Cc1ccc(F)cc1)C(=O)O; d2Nal = N[C@H](Cc1ccc2ccccc2c1)C(=O)O

Tests used:
Format in all cases: functional
[1] = system: Rattus norvegicus; assay: Evaluation of antagonistic potency by rat anti-ovulatory assay when administered in 50% propylene glycol / 0.9% saline vehicle
How it was run: (§1)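 Rats with at least two normal 4-day estrous cycles (daily vaginal lavage cytology, at least 12 days) given the analogue subcutaneously in vehicle, 50% propylene glycol/0.9% saline or Mazola corn oil, at noon on proestrus or on diestrus II (24 h earlier). On expected estrus morning, oviducts examined for ovulated eggs. ED50 from percent ovulating versus log-dose, usually three or more dose groups, 10 animals per group.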

[2] = system: Rattus norvegicus; assay: Evaluation of antagonistic potency by rat anti-ovulatory assay when administered in 50% propylene glycol / 0.9% mazola corn oil vehicle; how it was run: as §1
[3] = species: Rattus norvegicus; assay: Duration of proestrus and the vehicle was 50% propylene glycol /0.9 % mazola corn oil; how it was run: as §1
[4] = species: Rattus norvegicus; assay: Duration of anti-ovulatory activity was measured at noon on diestrus II and the vehicle was 50% propylene glycol /0.9 % mazola corn oil; how it was run: as §1
[5] = species: Rattus norvegicus; assay: Duration of anti-ovulatory activity was measured at noon on diestrus II and the vehicle was 50% propylene glycol /0.9 % saline; how it was run: as §1

SMILES	ED50 [1]	ED50 [2]	ED50 [3]	ED50 [4]	ED50 [5]
CC(=O)N[C@@H](CO)C(=O)N[C@H](Cc1ccc(F)cc1)C(=O)N[C@H](Cc1ccc2ccccc2c1)C(=O)N[C@@H](CO)C(=O)N[C@@H](Cc1ccc(O)cc1)C(=O)N[C@H](Cc1ccc2ccccc2c1)C(=O)N[C@@H](CC(C)C)C(=O)N[C@@H](CCCN=C(N)N)C(=O)N1CCC[C@H]1C(=O)NCC(N)=O	4.3 ug injection-1	1.4 ug injection-1	–	–	–
CC(=O)N1CCC[C@H]1C(=O)N[C@H](Cc1ccc(F)cc1)C(=O)N[C@H](Cc1ccccc1)C(=O)N[C@@H](CO)C(=O)N[C@@H](Cc1ccc(O)cc1)C(=O)N[C@H](Cc1ccc2ccccc2c1)C(=O)N[C@@H](CC(C)C)C(=O)N[C@@H](CCCN=C(N)N)C(=O)N1CCC[C@H]1C(=O)NCC(N)=O	12.2 ug injection-1	–	–	–	–
CC(=O)N[C@H](C(=O)N[C@H](Cc1ccc(F)cc1)C(=O)N[C@H](Cc1ccc2ccccc2c1)C(=O)N[C@@H](CO)C(=O)N[C@@H](Cc1ccc(O)cc1)C(=O)N[C@H](Cc1ccc2ccccc2c1)C(=O)N[C@@H](CC(C)C)C(=O)N[C@@H](CCCN=C(N)N)C(=O)N1CCC[C@H]1C(=O)NCC(N)=O)[C@@H](C)O	7 ug injection-1	4.5 ug injection-1	–	–	–
CC(C)C[C@H](NC(=O)[C@@H](Cc1ccc2ccccc2c1)NC(=O)[C@H](Cc1ccc(O)cc1)NC(=O)[C@H](CO)NC(=O)[C@@H](Cc1ccc2ccccc2c1)NC(=O)[C@@H](Cc1ccc(F)cc1)NC(=O)[C@@H]1CCCN1C=O)C(=O)N[C@@H](CCCN=C(N)N)C(=O)N1CCC[C@H]1C(=O)NCC(N)=O	3 ug injection-1	4.4 ug injection-1	–	–	–
CCNC(=O)[C@@H]1CCCN1C(=O)[C@H](CCCN=C(N)N)NC(=O)[C@H](CC(C)C)NC(=O)[C@@H](CCCN=C(N)N)NC(=O)[C@H](Cc1ccc(O)cc1)NC(=O)[C@H](CO)NC(=O)[C@@H](Cc1ccc2ccccc2c1)NC(=O)[C@@H](Cc1ccc(Cl)cc1)NC(=O)[C@@H]1CCCN1C(C)=O	14 ug injection-1	–	–	–	–
CC(=O)N[C@H](Cc1ccc2ccccc2c1)C(=O)N[C@H](Cc1ccc(F)cc1)C(=O)N[C@H](Cc1ccc2ccccc2c1)C(=O)N[C@@H](CO)C(=O)N[C@@H](Cc1ccc(O)cc1)C(=O)N[C@H](CCCN=C(N)N)C(=O)N[C@@H](CC(C)C)C(=O)N[C@@H](CCCN=C(N)N)C(=O)N1CCC[C@H]1C(=O)NCC(N)=O	16 ug injection-1	–	–	–	–
CC(=O)N[C@H](Cc1ccc(Cl)cc1)C(=O)N[C@H](Cc1ccc(Cl)cc1)C(=O)N[C@H](Cc1ccc2ccccc2c1)C(=O)N[C@@H](CO)C(=O)N[C@@H](Cc1ccc(O)cc1)C(=O)N[C@H](Cc1ccc2ccccc2c1)C(=O)N[C@@H](CC(C)C)C(=O)N[C@@H](CCCN=C(N)N)C(=O)N1CCC[C@H]1C(=O)NCC(N)=O	400 ug injection-1	–	–	–	–
CCNC(=O)[C@@H]1CCCN1C(=O)[C@H](CCCN=C(N)N)NC(=O)[C@H](CC(C)C)NC(=O)[C@@H](Cc1ccc2ccccc2c1)NC(=O)[C@H](Cc1ccc(O)cc1)NC(=O)[C@H](CO)NC(=O)[C@@H](Cc1ccc2ccccc2c1)NC(=O)[C@@H](Cc1ccc(F)cc1)NC(=O)[C@@H]1CCCN1C(C)=O	3.4 ug injection-1	–	–	–	–
CC(=O)N1CCC[C@H]1C(=O)N[C@H](Cc1ccc(Cl)cc1)C(=O)N[C@H](Cc1ccc2ccccc2c1)C(=O)N[C@@H](CO)C(=O)N[C@@H](Cc1ccc(O)cc1)C(=O)N[C@H](Cc1ccc2ccccc2c1)C(=O)N[C@@H](CC(C)C)C(=O)N[C@@H](CCCN=C(N)N)C(=O)N1CCC[C@H]1C(=O)NCC(N)=O	4.8 ug injection-1	3.6 ug injection-1	–	–	–
CCNC(=O)[C@@H]1CCCN1C(=O)[C@H](CCCN=C(N)N)NC(=O)[C@H](CC(C)C)NC(=O)[C@@H](CCCN=C(N)N)NC(=O)[C@H](Cc1ccc(O)cc1)NC(=O)[C@H](CO)NC(=O)[C@@H](Cc1ccc2ccccc2c1)NC(=O)[C@@H](Cc1ccc(F)cc1)NC(=O)[C@@H]1CCCN1C(C)=O	32 ug injection-1	–	–	–	–
CC(C)C[C@H](NC(=O)[C@@H](Cc1ccc2ccccc2c1)NC(=O)[C@H](Cc1ccc(O)cc1)NC(=O)[C@H](CO)NC(=O)[C@@H](Cc1ccc2ccccc2c1)NC(=O)[C@@H](Cc1ccc(F)cc1)NC(=O)[C@H](COCc1ccccc1)NC(=O)OC(C)(C)C)C(=O)N[C@@H](CCCN=C(N)N)C(=O)N1CCC[C@H]1C(=O)NCC(N)=O	400 ug injection-1	–	–	–	–
CC(=O)N1CCC[C@H]1C(=O)N[C@H](Cc1ccc(F)cc1)C(=O)N[C@H](Cc1ccc2ccccc2c1)C(=O)N[C@@H](CO)C(=O)N[C@@H](Cc1ccc(O)cc1)C(=O)N[C@H](Cc1ccc(N)cc1)C(=O)N[C@@H](CC(C)C)C(=O)N[C@@H](CCCN=C(N)N)C(=O)N1CCC[C@H]1C(=O)NCC(N)=O	72 ug injection-1	–	–	–	–
CC(=O)N[C@H](Cc1ccccc1)C(=O)N[C@H](Cc1ccc(Cl)cc1)C(=O)N[C@H](Cc1c[nH]c2ccccc12)C(=O)N[C@@H](CO)C(=O)N[C@@H](Cc1ccc(O)cc1)C(=O)N[C@H](Cc1c[nH]c2ccccc12)C(=O)N[C@@H](CC(C)C)C(=O)N[C@@H](CCCN=C(N)N)C(=O)N1CCC[C@H]1C(=O)NCC(N)=O	160 ug injection-1	74 ug injection-1	–	–	–
CC(=O)N1CCC[C@H]1C(=O)N[C@H](Cc1ccc(Cl)cc1)C(=O)N[C@H](Cc1ccccc1)C(=O)N[C@@H](CO)C(=O)N[C@@H](Cc1ccc(O)cc1)C(=O)N[C@H](Cc1ccc2ccccc2c1)C(=O)N[C@@H](CC(C)C)C(=O)N[C@@H](CCCN=C(N)N)C(=O)N1CCC[C@H]1C(=O)NCC(N)=O	5.6 ug injection-1	–	–	–	–
CC(=O)N[C@H](Cc1ccc2ccccc2c1)C(=O)N[C@H](Cc1ccc(F)cc1)C(=O)N[C@H](Cc1c[nH]c2ccccc12)C(=O)N[C@@H](CO)C(=O)N[C@@H](Cc1ccc(O)cc1)C(=O)N[C@H](CCCN=C(N)N)C(=O)N[C@@H](CC(C)C)C(=O)N[C@@H](CCCN=C(N)N)C(=O)N1CCC[C@H]1C(=O)NCC(N)=O (Ac-[d2Nal][dPhe(4-F)][dW]SY[dR]LRPG-NH2)	2.4 ug injection-1	–	1.1 µg	9 µg	–
CC(=O)N[C@H](Cc1ccc(Cl)cc1)C(=O)N[C@H](Cc1ccc(Cl)cc1)C(=O)N[C@H](Cc1c[nH]c2ccccc12)C(=O)N[C@@H](CO)C(=O)N[C@@H](Cc1ccc(O)cc1)C(=O)N[C@H](CCCN=C(N)N)C(=O)N[C@@H](CC(C)C)C(=O)N[C@@H](CCCN=C(N)N)C(=O)N1CCC[C@H]1C(=O)N[C@H](C)C(N)=O (Ac-[dPhe(4-Cl)][dPhe(4-Cl)][dW]SY[dR]LRP[dA]-NH2)	1.8 ug injection-1	1.2 µg injection-1	1.2 µg	5 µg	–
CC(=O)N1CCC[C@H]1C(=O)N[C@H](Cc1ccc(F)cc1)C(=O)N[C@H](Cc1ccc2ccccc2c1)C(=O)N[C@@H](CO)C(=O)N[C@@H](Cc1ccc(O)cc1)C(=O)N[C@H](Cc1ccc2ccccc2c1)C(=O)N[C@@H](CC(C)C)C(=O)N[C@@H](CCCN=C(N)N)C(=O)N1CCC[C@H]1C(=O)NCC(N)=O (stereo in doubt; 7)	2.2 ug injection-1	4 µg	–	140 µg	35 ug injection-1
